Assay outcomes as filed in PubChem BioAssay.
An excerpt weighted towards active compounds, which were near 3.7% of everything screened.
hERG protect – hERG rescue from dofetilide block, primary screen, cell-based, CHO-hERG, FluxOR thallium flux, dofetilide IC70; Voltage-gated inwardly rectifying potassium channel KCNH2 (Homo sapiens), Q12809; dofetilide IC70 present; activation (rescue from dofetilide block), less the hit threshold, % at 10 µM; hit rate 0.51% among 310,000; AID 1511, 2009;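 active = activation above the mean of controls blocked by dofetilide plus 5 SD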;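 also: thallium influx through hERG after potassium depolarization seen as dye fluorescence rise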
KCNK9 block – KCNK9 potassium channel inhibitors, primary screen, HEK293 cells, thallium flux | Potassium channel subfamily K member 9 (Homo sapiens), Q9NPC2 | FluxOR thallium flux fluorescence; active compounds read low | B-score at 10 µM | hit rate 1.2% among 310,000;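 active = ratio B-score over 3 SD below the library mean, with starting fluorescence within 5 SD of its mean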;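 also: negative B-score means less thallium flux so channel inhibition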
Kir21 inh – inhibitors of mouse Kir2.1 inward-rectifier potassium channel; AID 1672, 2009; HEK293-Kir2.1, FluxOR thallium flux fluorescence; active compounds read low; Inward rectifier potassium channel 2 (Mus musculus), P35561; hit rate 0.85% among 310,000; B-score at 10 µM;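 active = fluorescence ratio B-score at or below minus 3 SD of library scores, with starting-brightness B-score within 2 SD, cut at about -4.2 in these data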;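 also: channel flux triggered by added potassium and thallium sulfate stimulus; B-score of peak minus minimum fluorescence over baseline after thallium stimulus; more negative B-score means stronger Kir2.1 block with less thallium influx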
KCNQ1 block – inhibitors of human KCNQ1 channel, primary screen, cell-based, thallium flux, high-throughput. B-score at 10 µM. AID 2642, 2010. hit rate 1.3% among 310,000. CHO-K1 KCNQ1, FluxOR thallium flux fluorescence; active compounds read high. Potassium voltage-gated channel subfamily KQT member 1 (Homo sapiens), P51787;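 active = compounds whose thallium flux B-score, printed positive for inhibition, exceeds three library SD while starting fluorescence stays within three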;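 also: channel opened by potassium depolarization with thallium stimulus after 20 min compound exposure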
KCNQ1 pot – potentiators or activators of KCNQ1 channel, primary screen, cell-based, thallium flux, high-throughput. CHO-K1 KCNQ1, thallium flux FluxOR fluorescence; active compounds read high. B-score at 10 µM. hit rate 0.35% among 310,000;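 active = fluorescence ratio B-score, a plate-corrected score, at least three library SD, with initial intensity B-score within 5 SD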
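Assay system: CHO-K1 cells stably expressing KCNQ1; Medium: assay buffer with matched DMSO; Also added: K+/Tl+ depolarizing stimulus; Dosing: single dose; Timing: dye 90 min, compound 20 min, room temperature; Measured by: kinetic FluxOR thallium fluorescence, 10-s 1-Hz baseline, 110-s post-stimulus read; Read-out: peak-minus-minimum fluorescence over initial fluorescence, negative-control normalized, B-scored.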
KCNK3 block – human KCNK3 channel inhibitors, primary screen, CHO cells, FluxOR thallium flux, B-score | Potassium channel subfamily K member 3 (Homo sapiens), O14649 | FluxOR fluorescence; active compounds read low | B-score at 10 µM | hit rate 0.84% among 340,000 | AID 602410, 2012;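 active = B-score under library mean minus 4 SD, starting fluorescence ratio at most library mean plus 5 SD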;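 also: more negative B-score means stronger inhibition of thallium flux through KCNK3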
* marks the source's active call; other numbers are inactive results; i = inactive; . = not tested or not shown.

SMILES	hERG protect	KCNK9 block	Kir21 inh	KCNQ1 block	KCNQ1 pot	KCNK3 block
Cc1nc(NN)nc(NCc2ccccc2)n1	7.1*	i	1.6	i	i	i
Cc1ccc(S(=O)(=O)N2CCN(C(=O)c3c(-c4ccccc4)noc3C)CC2)cc1	-5	i	0.57	i	i	i
CCc1ccc(-c2cc(C)no2)cc1S(=O)(=O)N1CCN(c2ccccc2)CC1	-11	i	0.88	6*	i	i
CC(C)OCCCn1c(=NC(=O)c2ccncc2)c(C#N)cc2c(=O)n3ccccc3nc21	-21	i	-0.29	i	i	i
c1ccc(CCN=C2CCCc3c2[nH]c2ccccc32)cc1	-34	i	-12*	i	i	i
COc1ccccc1-n1c(=S)sc2c(=O)n(Cc3ccco3)c(SC)nc21	-13	i	-0.96	9*	i	i
Fc1cc(F)c2nc(N3CCCC3)sc2c1	-3	i	0.36	i	i	i
O=C(NC(=S)Nc1nc2ccccc2s1)c1cccs1	52*	i	0.84	i	54*	i
CC1CCc2sc(-c3n[nH]c(=S)o3)cc2C1 (centres undefined)	7.4*	i	-2.1	i	i	i
COc1ccc(-c2nnc(SC(C(=O)c3c[nH]c4ccccc34)c3ccccc3)n2N)cc1OC (centres undefined)	-5	i	0.15	i	i	i
CC1CCCN(C(=O)CN2C(=O)CSc3ccc(S(=O)(=O)N4CCOCC4)cc32)C1 (centres undefined)	-8	i	0.53	i	i	i
S=c1nc(C23CC4CC(CC(C4)C2)C3)[nH][nH]1	-5	i	-0.62	i	i	i
CN1CCN(NC(=O)Nc2cccc(F)c2)CC1	-7	i	-0.61	8*	i	i
Cc1cc(N/N=C2\CC(C)CC(C)(C)C2)nc2ccccc12 (centres undefined)	-24	i	0.22	14*	i	i
CN(CC(=O)NCc1ccccc1)CC(=O)Nc1ccc(Cl)c(C(F)(F)F)c1	.	.	.	.	.	-9.4*
CCC(c1nnnn1Cc1ccccc1)N(Cc1ccco1)Cc1cc2cc(OC)ccc2[nH]c1=O (centres undefined)	-11	i	-0.43	i	i	i
CC(=O)Nc1ccc(C(=O)OCC(=O)Nc2ccccc2Sc2ccccc2)cc1	-6	-7.2*	-1	i	i	i
Cc1cccc(C(=O)Nc2ccc(C(=O)Nc3ccc(O)cc3)cc2)c1	-10	i	0	i	i	i
O=C(NN1C(=O)CSC1=S)C(=O)NN1C(=O)CSC1=S	5.2*	i	-0.87	i	i	i
S=c1nc(-c2ccccc2)[nH]c2ccc(Br)cc12	59*	i	-0.61	i	101*	i
CCCNC(=O)c1ccc2c(=O)n3c(-c4ccc(C)cc4)csc3nc2c1	-2	i	-0.87	i	i	i
COC(=O)CN(c1ccc(F)cc1)S(=O)(=O)c1ccccc1	-5	i	-3.6	i	i	i
Nc1c(-c2ccccc2)cnn1C1CCS(=O)(=O)C1 (centres undefined)	-8	i	0	i	i	i
COc1ccccc1NC(=O)c1ccccc1NS(C)(=O)=O	-8	i	1.1	i	i	i
CN(C)Cc1ccccc1Sc1cccc2ccccc12	-8	i	-5.3*	i	i	i
CCOc1ccc(CN(C)CC(O)COC(c2ccc(OC)cc2)c2ccc(OC)cc2)cc1 (centres undefined)	-24	i	-7.7*	i	i	i
Cc1ccc(COc2ccsc2C(=O)O)cc1	.	.	.	.	.	i
